Compound activity from PubChem BioAssay.
Compounds with a hit are over-represented: about 0.55% of the library has one in this group of screens.
OXTR potentiator – potentiators of human oxytocin receptor | AID 2445 | activation, % at 3 µM | P30559 | hit rate 0.061% among 320,000 | CHO-OTR cells, Fluo-8 calcium fluorescence, potentiator mode; 0% = oxytocin EC15, 100% = EC100;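 active = activation above that plate's cutoff, the mean activation of tested compounds plus 3 SD, cut at about 6.6% in these data, passing the limit was not always enough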
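test system = CHO-OTR cells, human receptor | compound = single-point 3.0 µM | schedule = 6 min compound pre-incubation at room temperature, 100 s kinetic read | signal = Fluo-8 no-wash calcium dye fluorescence, excitation 470-495 nm, emission 515-575 nm | repeats = single well per compound, singlicate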
zfTRPN1 agonist – zebrafish TRPN1 (NompC) channel agonism; AID 1424; HEK293 zebrafish TRPN1-YFP, Fluo-8 calcium fluorescence; 100% = response to 87 µM carbachol; activation, % at 3 µM; hit rate 0.18% among 220,000;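 active = activation above its plate's cutoff, the mean activation of test wells on that plate plus 3 SD, cut at about 19% in these data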
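Material – zebrafish TRPN1-YFP in HEK293 cells · Doses – 3 µM single point · Schedule – dye 1 h 37 °C plus 30 min RT · Signal – Fluo-8 calcium fluorescence, excitation 470-495 nm, emission 515-575 nm · Read-out – % activation versus carbachol response · Control set – carbachol high, DMSO low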
OXTR ag – activates the human oxytocin receptor | P30559 | CHO-OTR cells, Fluo-8 calcium fluorescence; normalized: DMSO 0%, oxytocin 100% | activation, % at 3 µM | hit rate 0.32% among 320,000 | AID 2435;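 active = activation above the mean of all tested compounds plus 3 SD, cutoff set per screening run, cut at about 20% in these data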;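 also: peak over basal fluorescence ratio from a 100 s FLIPR kinetic read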
TRPML3 ag – human mucolipin-3 channel agonism; Q8TDD5; AID 1448; hit rate 0.29% among 220,000; HEK293 TRPML3-YFP, Fluo-8 calcium fluorescence; 100% = the carbachol control signal; activation, % at 3 µM;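 active = activation above its plate's cutoff, the mean activation of the plate's test wells plus 3 SD, cut at about 12% in these data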
Target sequence (Q8TDD5 whole entry, looked up): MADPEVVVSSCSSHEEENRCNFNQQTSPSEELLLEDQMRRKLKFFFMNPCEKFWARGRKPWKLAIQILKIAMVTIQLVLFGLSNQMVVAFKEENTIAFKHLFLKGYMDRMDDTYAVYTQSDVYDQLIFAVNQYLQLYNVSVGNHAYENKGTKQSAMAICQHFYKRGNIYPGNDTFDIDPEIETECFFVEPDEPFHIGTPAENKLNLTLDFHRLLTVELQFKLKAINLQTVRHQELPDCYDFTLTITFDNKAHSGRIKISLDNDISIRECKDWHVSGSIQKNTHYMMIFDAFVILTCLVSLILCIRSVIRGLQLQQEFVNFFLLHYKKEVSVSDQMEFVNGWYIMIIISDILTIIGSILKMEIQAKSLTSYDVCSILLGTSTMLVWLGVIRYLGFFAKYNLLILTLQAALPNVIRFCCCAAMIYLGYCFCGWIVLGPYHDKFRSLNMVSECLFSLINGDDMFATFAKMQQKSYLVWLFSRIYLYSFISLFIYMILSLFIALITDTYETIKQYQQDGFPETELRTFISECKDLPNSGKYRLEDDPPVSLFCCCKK
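Test system – HEK293 line with stable expression of human TRPML3-YFP channel · Control set – carbachol 87 µM final as high control (100%), DMSO as low control (0%) · Signal – Fluo-8 calcium dye fluorescence, ex 470-495, em 515-575 nm · Incubation – 1-h 37 °C dye load, 5-s basal, 120-s post-compound reads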
V1R ag counter – counter-screen for oxytocin receptor agonists: human V1a receptor agonists; activation, % at 3 µM; CHO-V1R cells, Fluo-8 calcium fluorescence, agonist mode; 0% DMSO, 100% 3 nM vasopressin; hit rate 0.25% among 320,000;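 active = activation above the mean activation of all tested compounds plus 3 SD, per screening run, cut at about 20% in these data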;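 also: signal is peak over basal fluorescence ratio across a 100 second FLIPR read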
OXTR ag confirm – human OXTR agonism, confirmation. shares compounds with OXTR ag. CHO-OTR cells, Fluo-8 calcium fluorescence, agonist. activation, % at 3 µM. hit rate 20% among 390. AID 434963;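 active = mean activation above about 20% derived from the earlier single-dose screen, limit read from the data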;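 also: peak over minimum fluorescence ratio per well during a 100 second FLIPR read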
V1aR counter 3x – activates V1a receptor in oxytocin agonist counter-screen | shares compounds with OXTR ag | CHO-V1R cells, Fluo-8 calcium fluorescence | activation, % at 3 µM | hit rate 10% among 390;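 active = mean activation over triplicate exceeds the hit threshold set in the earlier primary screen, cut at about 20% in these data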;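 also: peak over basal fluorescence ratio within a 100 second read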
Each line names hits and unclear results; the compound was inactive in the other large screens (follow-up assays come after a bar, where shown).

COc1ccc2ccccc2c1/C=N/NC(=O)c1cccc(Br)c1	none
C/C(=N/O)c1cc(C(C)(C)C)c(O)c(C(C)(C)C)c1	OXTR ag 21 | OXTR ag confirm inactive | V1aR counter 3x inactive
CCC1(c2ccc(F)cc2)NC(=O)N(CC(=O)N2c3ccccc3CC2C)C1=O (centres undefined)	OXTR ag 29 (no result: zfTRPN1 agonist, TRPML3 ag) | OXTR ag confirm inactive | V1aR counter 3x inactive
N#C/C(=C(/O)c1ccc(Cl)c([N+](=O)[O-])c1)c1nc2ccccc2[nH]1	OXTR ag 26 | OXTR ag confirm inactive | V1aR counter 3x inactive
COc1ccc(C(=O)CSc2nnc(Cn3cnc4ccccc43)o2)cc1	OXTR ag 19.8 | OXTR ag confirm inactive | V1aR counter 3x inactive
O=C(Nc1ccc([N+](=O)[O-])cc1Cl)c1cc(Cl)ccc1O	OXTR ag 20.6 (no result: zfTRPN1 agonist, TRPML3 ag) | OXTR ag confirm inactive | V1aR counter 3x inactive
CCN1/C(=C\c2ccc3cc(C)ccc3[n+]2CC)Sc2cc(C)c(C)cc21	none (no result: OXTR potentiator, OXTR ag, V1R ag counter)
CC(C)CN1C(=O)/C(=C/c2c(N3CCc4ccccc4C3)nc3ccccn3c2=O)SC1=S	none (no result: OXTR potentiator, OXTR ag, V1R ag counter)
CC1CN(c2ccc([N+](=O)[O-])c(NCCOc3ccccc3)c2)CC(C)N1 (centres undefined)	OXTR ag 24.2 (no result: zfTRPN1 agonist, TRPML3 ag) | OXTR ag confirm inactive | V1aR counter 3x inactive
CN(c1ccccc1)c1ccc(/C=C/[N+](=O)[O-])cc1	OXTR ag 28.8 | OXTR ag confirm 25.6 | V1aR counter 3x 32.4
CCOC(=O)/C(C#N)=C/Nc1ccccc1NS(=O)(=O)c1cccc(C(C)=O)c1	OXTR ag 50 | OXTR ag confirm inactive | V1aR counter 3x inactive
CC1=CC(=O)c2ccccc2C1=O	none
Oc1ccc(C[C@@H]2CNCCN2CCC23CC4CC(CC(C4)C2)C3)cc1	OXTR ag 20 (no result: zfTRPN1 agonist, TRPML3 ag) | OXTR ag confirm inactive | V1aR counter 3x inactive
CCCn1cc(NC(=O)c2cc(-c3ccccc3)on2)cn1	none
CO/N=C/c1ccc(N2CCN(C(=O)c3ccc(Cl)cc3Cl)CC2)c([N+](=O)[O-])c1	OXTR ag 27.1 | OXTR ag confirm inactive | V1aR counter 3x inactive
COc1ccc(/C=C2\CCc3ccccc3C2=O)cc1Cn1nc(C)cc1C	OXTR ag 23.1 | OXTR ag confirm inactive | V1aR counter 3x inactive
CC1(c2ccc([N+](=O)[O-])cc2)NC(=O)N(CC(=O)Nc2cccnc2Cl)C1=O (centres undefined)	OXTR ag 20.7 (no result: zfTRPN1 agonist, TRPML3 ag) | OXTR ag confirm inactive | V1aR counter 3x inactive
CCCCC(CC)C(=O)Nc1cc(C(=O)NCc2ccc(C)cc2)ccc1N1CCC2(CC1)CC(c1ccccc1)=NO2 (centres undefined)	none (no result: zfTRPN1 agonist, TRPML3 ag)
O=C(Oc1ccc(Cl)cc1)N1CCOCC1	none (no result: zfTRPN1 agonist, TRPML3 ag)
CCCC(=O)c1ccc(N2CCN(C(=O)c3ccccc3)CC2)c(F)c1	none
Cc1cccc(CC2S/C(=N/c3cccc(C)n3)NC2=O)c1 (centres undefined)	none
c1ccc(-n2ncc3c(N4CCC5(CC4)OCCO5)ncnc32)cc1	none
O=C(CCS(=O)(=O)c1ccccc1)Nc1ccc2c(c1)C(=O)NC2=O	none
O=C(Nc1ccncc1)c1c(Cl)cccc1Cl	none (no result: zfTRPN1 agonist, TRPML3 ag)
COc1cc(CNCCc2c[nH]c3ccccc23)ccc1OCc1ccc(F)cc1	OXTR ag 22 | OXTR ag confirm inactive | V1aR counter 3x inactive
COc1ccc(CCNC(=O)CCCN2C(=O)C(c3ccccc3)Oc3cccnc32)cc1OC (centres undefined)	OXTR ag 25.4 (no result: zfTRPN1 agonist, TRPML3 ag) | OXTR ag confirm inactive | V1aR counter 3x inactive
CCOC(=O)c1ccc(NC(=S)N2CCSC2c2ccc(OC)cc2)cc1 (centres undefined)	OXTR ag 32 | OXTR ag confirm 37 | V1aR counter 3x 31
O=C(O)c1ccc(N/N=C/c2ccc(-c3ccccc3Cl)o2)cc1	OXTR ag 23.1 | OXTR ag confirm inactive | V1aR counter 3x inactive
COc1ccccc1C(=O)NNC(=S)NC(=O)c1cc(OC)c(OC)c(OC)c1	OXTR ag 21.1 | OXTR ag confirm inactive | V1aR counter 3x inactive
